Experimental data from ChEMBL document CHEMBL1212756, “Klebsiella pneumoniae AcrAB efflux pump contributes to antimicrobial resistance and virulence” (2010).
Converted amounts (≈) assume the structure as drawn. The source made the active and inactive calls. The rule behind the calls is not given here.

How the values were obtained:
[1] = tested on: Klebsiella pneumoniae; assay: Antimicrobial activity against rifampin resistant Klebsiella pneumoniae 52145R assessed as growth inhibition by Etest method; type: functional
Procedure, shortened: (§1)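 MICs were read from Etest strips following the manufacturer's instructions. The parent strain is a spontaneous rifampin-resistant mutant of clinical isolate 52145 (serotype O1:K2), grown in LB at 37°C. The acrB and acrR knockouts were made from it by insertion-duplication via homologous recombination with plasmid pFS100.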

[2] = tested on: Klebsiella pneumoniae; assay: Antimicrobial activity against rifampin resistant Klebsiella pneumoniae 52deltaacrB containing isogenic acrB knockout assessed as growth inhibition by Etest method; type: functional; procedure, shortened: as §1
[3] = tested on: Klebsiella pneumoniae; assay: Antimicrobial activity against rifampin resistant Klebsiella pneumoniae 52deltaacrR containing isogenic acrR knockout assessed as growth inhibition by Etest method; type: functional; procedure, shortened: as §1
[4] = tested on: Klebsiella pneumoniae; assay: Antimicrobial activity against rifampin resistant Klebsiella pneumoniae 52145R assessed as growth inhibition at 0.1 ug/ml in presence of 50 uM uncoupler CCCP and glucose by Etest method; type: functional, organism-based
Procedure, shortened: (§2)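 Exponential-phase LB cultures (37°C) were harvested and resuspended at ca. 2.1 x 10^5 CFU/ml in 1% tryptone-PBS, pH 7.4. They were exposed to polymyxin B 0.1 µg/ml for 30 min at 37°C, either alone, after de-energizing with 50 µM CCCP, or with 0.4% glucose. Colony counts are given as % of unexposed cells, in duplicate on at least three occasions.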

[5] = tested on: Klebsiella pneumoniae; assay: Antimicrobial activity against rifampin resistant Klebsiella pneumoniae 52145R assessed as growth inhibition at 0.1 ug/ml in presence of 50 uM uncoupler CCCP by Etest method; type: functional, organism-based; procedure, shortened: as §2
[6] = tested on: Klebsiella pneumoniae; assay: Antimicrobial activity against rifampin resistant Klebsiella pneumoniae 52deltaacrB containing isogenic acrB knockout assessed as growth inhibition at 0.1 ug/ml by Etest method; type: functional, organism-based

## C[C@@H](O)[C@H]1C(=O)N2C(C(=O)O)=C(S[C@@H]3CN[C@H](C(=O)Nc4cccc(C(=O)O)c4)C3)[C@H](C)[C@H]12
[1]
  MIC: 0.012 µg/mL (≈ 0.0252 µM)
[2]
  MIC: 0.012 µg/mL (≈ 0.0252 µM)
[3]
  MIC: 0.012 µg/mL (≈ 0.0252 µM)

## CO/N=C(\C(=O)N[C@@H]1C(=O)N2C(C(=O)O)=C(COC(C)=O)CS[C@H]12)c1csc(N)n1 [CEFOTAXIME]
[1]
  MIC: 0.125 µg/mL (≈ 0.274 µM)
[2]
  MIC: 0.06 µg/mL (≈ 0.132 µM)
[3]
  MIC: 4 µg/mL (≈ 8.78 µM)

## CO[C@@]1(NC(=O)Cc2cccs2)C(=O)N2C(C(=O)O)=C(COC(N)=O)CS[C@@H]21 [CEFOXITIN]
[1]
  MIC: 8 µg/mL (≈ 18.7 µM)
[2]
  MIC: 4 µg/mL (≈ 9.36 µM)
[3]
  MIC: 32 µg/mL (≈ 74.9 µM)

## O=C(N[C@H](CO)[C@H](O)c1ccc([N+](=O)[O-])cc1)C(Cl)Cl [CHLORAMPHENICOL]
[1]
  MIC: 2 µg/mL (≈ 6.19 µM)
[2]
  MIC: 1 µg/mL (≈ 3.09 µM)
[3]
  MIC: 4 µg/mL (≈ 12.4 µM)

## O=C(O)c1cn(C2CC2)c2cc(N3CCNCC3)c(F)cc2c1=O [CIPROFLOXACIN]
[2]
  MIC: 0.008 µg/mL (≈ 0.0241 µM)

## CC[C@H]1OC(=O)[C@H](C)[C@@H](O[C@H]2C[C@@](C)(OC)[C@@H](O)[C@H](C)O2)[C@H](C)[C@@H](O[C@@H]2O[C@H](C)C[C@H](N(C)C)[C@H]2O)[C@](C)(O)C[C@@H](C)C(=O)[C@H](C)[C@@H](O)[C@]1(C)O [ERYTHROMYCIN]
[1]
  MIC: 32 µg/mL (≈ 43.6 µM)
[2]
  MIC: 8 µg/mL (≈ 10.9 µM)
[3]
  MIC: 32 µg/mL (≈ 43.6 µM)

## C[C@@H](O)[C@H]1C(=O)N2C(C(=O)O)=C(SCCNC=N)C[C@H]12 [IMIPENEM ANHYDROUS]
[1]
  MIC: 0.125 µg/mL (≈ 0.418 µM)
[2]
  MIC: 0.125 µg/mL (≈ 0.418 µM)
[3]
  MIC: 0.125 µg/mL (≈ 0.418 µM)

## C[C@H]1COc2c(N3CCN(C)CC3)c(F)cc3c(=O)c(C(=O)O)cn1c23.C[C@H]1COc2c(N3CCN(C)CC3)c(F)cc3c(=O)c(C(=O)O)cn1c23.O [LEVOFLOXACIN]
[1]
  MIC: 0.09 µg/mL
[2]
  MIC: 0.006 µg/mL
[3]
  MIC: 0.19 µg/mL

## C[C@@H](O)[C@H]1C(=O)N2C(C(=O)O)=C(S[C@@H]3CN[C@H](C(=O)N(C)C)C3)[C@H](C)[C@H]12 [MEROPENEM]
[1]
  MIC: 0.03 µg/mL (≈ 0.0782 µM)
[2]
  MIC: 0.03 µg/mL (≈ 0.0782 µM)
[3]
  MIC: 0.03 µg/mL (≈ 0.0782 µM)

## CCn1cc(C(=O)O)c(=O)c2ccc(C)nc21 [NALIDIXIC ACID]
[1]
  MIC: 4 µg/mL (≈ 17.2 µM)
[2]
  MIC: 0.5 µg/mL (≈ 2.15 µM)
[3]
  MIC: 8 µg/mL (≈ 34.4 µM)

## CN(C)[C@@H]1C(O)=C(C(N)=O)C(=O)[C@@]2(O)C(O)=C3C(=O)c4c(O)cccc4[C@@](C)(O)[C@H]3C[C@@H]12 [TETRACYCLINE]
[1]
  MIC: 2 µg/mL (≈ 4.5 µM)
[2]
  MIC: 0.25 µg/mL (≈ 0.563 µM)
[3]
  MIC: 4 µg/mL (≈ 9 µM)

## NC[C@H]1O[C@H](O[C@H]2[C@H](O)[C@@H](O[C@H]3O[C@H](CO)[C@@H](O)[C@H](N)[C@H]3O)[C@H](N)C[C@@H]2N)[C@H](N)C[C@@H]1O [TOBRAMYCIN]
[1]
  MIC: 0.25 µg/mL (≈ 0.535 µM)
[2]
  MIC: 0.125 µg/mL (≈ 0.267 µM)
[3]
  MIC: 0.25 µg/mL (≈ 0.535 µM)

## GENTAMICIN
[1]
  MIC: 0.25 µg/mL
[2]
  MIC: 0.06 µg/mL
[3]
  MIC: 0.25 µg/mL

## POLYMYXIN B
[4]
  growth inhibition (GI): inactive
[5]
  growth inhibition (GI): Active
[6]
  growth inhibition (GI): Active
